Results collected from several papers.
Each line is one published result; the experiments were not run side by side.
DRD3: D(3) dopamine receptor (DRD3, Homo sapiens, UniProt P35462)
SLC6A3: Sodium-dependent dopamine transporter (SLC6A3, Homo sapiens, UniProt Q01959)
CA12: Carbonic anhydrase 12 (CA12, Homo sapiens, UniProt O43570)
USP51: Ubiquitin carboxyl-terminal hydrolase 51 (USP51, Homo sapiens, UniProt Q70EK9)
Lyn: Tyrosine-protein kinase Lyn (Lyn, Mus musculus, UniProt P25911)

| Structure (SMILES) | target | read-out | action | technique | cells | tested at | inhibition [%] |
| --- | --- | --- | --- | --- | --- | --- | --- |
| CC(C)c1ccccc1OCCOCC(O)CN1CCN(c2cccc(C(F)(F)F)c2)CC1 (stereo not shown) | DRD3 | enzyme activity | inhibitor |  |  | 10 µM | 14.3 |
| Clc1ccc(CC2CCN(CCCCn3nnnc3C(c3ccccc3)c3ccccc3)CC2)cc1Cl | SLC6A3 | transporter uptake | inhibitor |  | HEK293 | 1 µM | 67.7 |
| CCOC(=O)C1CSc2[nH]c(=O)sc2C1c1cn(-c2ccccc2)nc1-c1ccc(Cl)cc1 (stereo not shown) | CA12 | enzyme activity | inhibitor | absorbance |  | 10 µM | 85.5 |
| NC(=O)NC1NC(=O)NC1=O (stereo not shown) | USP51 | enzyme activity | inhibitor |  |  | 5 µM | 13 |
| Clc1ccc(C(c2ccccc2)c2nnnn2CCCCN2CCC(CCCc3ccccc3)CC2)cc1 (stereo not shown) | SLC6A3 | transporter uptake | inhibitor |  | HEK293 | 1 µM | 69 |
| COc1ccc(C(C)=O)c(O)c1 | USP51 | enzyme activity | inhibitor |  |  | 5 µM | 18 |
| c1ccc(C2CCN(CCCCn3nnnc3C(c3ccccc3)c3ccccc3)CC2)cc1 | SLC6A3 | transporter uptake | inhibitor |  | HEK293 | 1 µM | 93.9 |
| O=C(CCN1CCC(O)(c2ccc(F)cc2)C1)c1ccc2c(c1)OCCO2 (stereo not shown) | DRD3 | enzyme activity | inhibitor |  |  | 10 µM | 9 |
| Clc1ccc(C(c2ccccc2)c2nnnn2CCCCN2CCC(Cc3ccc(Cl)c(Cl)c3)CC2)cc1 (stereo not shown) | SLC6A3 | transporter uptake | inhibitor |  | HEK293 | 1 µM | 67.8 |
| C[C@H](CCC(=O)NCC(=O)O)[C@H]1CC[C@H]2[C@@H]3[C@H](O)C[C@@H]4C[C@H](O)CC[C@]4(C)[C@H]3C[C@H](O)[C@]12C | USP51 | enzyme activity | inhibitor |  |  | 5 µM | 0 |
| O=C1NC(=S)C(=Cc2cn(-c3ccccc3)nc2-c2ccc(Br)cc2)S1 | CA12 | enzyme activity | inhibitor | absorbance |  | 1 µM | 32.3 |
| Cc1ccc(Nc2nccc(N(C)c3ccc4c(C)n(C)nc4c3)n2)cc1S(N)(=O)=O | Lyn | enzyme activity | inhibitor |  |  | 0.3 µM | 66 |
| c1ccc(CCCC2CCN(CCCCn3nnnc3C(c3ccccc3)c3ccccc3)CC2)cc1 | SLC6A3 | transporter uptake | inhibitor |  | HEK293 | 1 µM | 63 |
| COc1ccc(CCN2C(=O)CC(N3CCN(c4ccc(Cl)cc4)CC3)C2=O)cc1OC (stereo not shown) | DRD3 | enzyme activity | inhibitor |  |  | 10 µM | -14.6 |
| Fc1ccc(C(c2ccc(F)cc2)c2nnnn2CCCN2CCC(Cc3ccccc3)CC2)cc1 | SLC6A3 | transporter uptake | inhibitor |  | HEK293 | 1 µM | 93.5 |
| O=C(Nc1ccc(S(=O)(=O)N2CCC(Cl)CC2)cc1)c1ccc([N+](=O)[O-])o1 | Sodium- and chloride-dependent GABA transporter 1 (Slc6a1, Rattus norvegicus, UniProt P23978) | ligand displacement |  | radioligand |  | 10 µM | 17 |
| O=C(CN1CCN(c2ccc(F)cc2)CC1)Nc1cc(Cl)cc(Cl)c1 | DRD3 | enzyme activity | inhibitor |  |  | 10 µM | -6.1 |
| N#CC1CSc2[nH]c(=O)sc2C1c1cn(-c2ccccc2)nc1-c1ccc(Br)cc1 (stereo not shown) | CA12 | enzyme activity | inhibitor | absorbance |  | 0.1 µM | 40.6 |
| O=c1ccc2cc3ccoc3cc2o1 | USP51 | enzyme activity | inhibitor |  |  | 5 µM | 0 |

| Structure (SMILES) | target | read-out | action | technique | cells | tested at | inhibition [%] |
| --- | --- | --- | --- | --- | --- | --- | --- |
| COc1ccc(S(N)(=O)=O)cc1C(=O)NCCCN1CCN(c2ccccc2C)CC1 | DRD3 | enzyme activity | inhibitor |  |  | 10 µM | 22.8 |
| Cc1ccc(-c2nn(-c3ccccc3)cc2C2c3sc(=O)[nH]c3SC3C(=O)N(c4ccccc4)C(=O)C32)cc1 (stereo not shown) | CA12 | enzyme activity | inhibitor | absorbance |  | 1 µM | 56.2 |
| O=C(c1ccc(Cl)cc1)N(Cc1ccccc1)C1CCCCC1 | SLC6A3 | cell-free assay |  |  |  | 10 µM | 48.8 |
| Clc1ccc(C(c2ccccc2)c2nnnn2CCCCN2CCN(CCCc3ccccc3)CC2)cc1 (stereo not shown) | SLC6A3 | transporter uptake | inhibitor |  | HEK293 | 1 µM | 81.6 |
| CCOC(=O)C1CSc2[nH]c(=O)sc2C1c1cn(-c2ccccc2)nc1-c1ccc(C)cc1 (stereo not shown) | CA12 | enzyme activity | inhibitor | absorbance |  | 10 nM | 11.9 |
| COc1ccc(-c2oc3c(CC=C(C)C)c(O[C@@H]4O[C@H](CO)[C@@H](O)[C@H](O)[C@H]4O)cc(O)c3c(=O)c2O[C@@H]2O[C@@H](C)[C@H](O)[C@@H](O)[C@H]2O)cc1 | USP51 | enzyme activity | inhibitor |  |  | 5 µM | 7 |
| CCOC(=O)C1CSc2[nH]c(=O)sc2C1c1cn(-c2ccccc2)nc1-c1ccccc1 (stereo not shown) | CA12 | enzyme activity | inhibitor | absorbance |  | 10 nM | 10.6 |
| OC[C@H]1NC[C@H](O)[C@@H](O)[C@@H]1O | USP51 | enzyme activity | inhibitor |  |  | 5 µM | 0 |
| CCn1c2ccccc2c2cc(CNCCCN3CCOCC3)ccc21 | DRD3 | enzyme activity | inhibitor |  |  | 10 µM | 13.5 |
| CCN(CC)CCNC(=O)c1c(C)[nH]c(/C=C2\C(=O)Nc3ccc(F)cc32)c1C | Lyn | enzyme activity | inhibitor |  |  | 0.3 µM | 40 |
| Clc1ccc(C(c2ccc(Cl)cc2)c2nnnn2CCCN2CCC(Cc3ccccc3)CC2)cc1 | SLC6A3 | transporter uptake | inhibitor |  | HEK293 | 1 µM | 90.8 |
| COc1cc(OC)c(OC)cc1CN1CCN(Cc2c[nH]c3ccccc23)CC1 | DRD3 | enzyme activity | inhibitor |  |  | 10 µM | 8.6 |
| Oc1cccc(Nc2nc(-c3ccc(F)cc3F)cs2)c1 | Peroxisome proliferator-activated receptor gamma (PPARG, Homo sapiens, UniProt P37231) | cell-free assay |  |  |  | 10 µM | 86.5 |
| O=c1cc(-c2ccccc2)oc2cc(O)c(O)c(O)c12 | USP51 | enzyme activity | inhibitor |  |  | 5 µM | 95 |
| CC(=O)O[C@H]1[C@H](O[C@@H]2[C@@H](O)[C@@H](O)[C@H](Oc3c(-c4ccc(O)cc4)oc4cc(O)cc(O)c4c3=O)O[C@H]2C)O[C@H](CO)[C@@H](O)[C@@H]1O | Aromatase (CYP19A1, Homo sapiens, UniProt P11511) | enzyme activity | inhibitor |  |  | 20 µg/mL | 58 |
| CC1CCC(C(C)C)C(O)C1 (racemic) | USP51 | enzyme activity | inhibitor |  |  | 5 µM | 37 |
| CCOC(=O)C1CSc2[nH]c(=O)sc2C1c1cn(-c2ccccc2)nc1-c1ccc(OC)cc1 (stereo not shown) | CA12 | enzyme activity | inhibitor | absorbance |  | 1 µM | 58.2 |
| C=CCn1c(SCC(=O)NC2=NN(c3ccccc3)C(=O)C2)nnc1-c1cccs1 | DRD3 | enzyme activity | inhibitor |  |  | 10 µM | -4.7 |
